Measurements taken from ChEMBL document CHEMBL4673245, “Discovery of AZD9833, a Potent and Orally Bioavailable Selective Estrogen Receptor Degrader and Antagonist” (J Med Chem, 2020).
pIC50: −log10 of the molar value.

How the values were obtained:
[1] = target: T1, Estrogen receptor (Homo sapiens) (UniProt P03372); assay: Induction of ERalpha degradation in human MCF7 cells assessed as maximum degradation incubated for 18 to 24 hrs by Alexa fluor 488/Hoechst staining based immunofluorescence imaging analysis relative to fulvestrant; assay type: cell-based; conditions: time lower […], time upper […]
T1 sequence (whole entry): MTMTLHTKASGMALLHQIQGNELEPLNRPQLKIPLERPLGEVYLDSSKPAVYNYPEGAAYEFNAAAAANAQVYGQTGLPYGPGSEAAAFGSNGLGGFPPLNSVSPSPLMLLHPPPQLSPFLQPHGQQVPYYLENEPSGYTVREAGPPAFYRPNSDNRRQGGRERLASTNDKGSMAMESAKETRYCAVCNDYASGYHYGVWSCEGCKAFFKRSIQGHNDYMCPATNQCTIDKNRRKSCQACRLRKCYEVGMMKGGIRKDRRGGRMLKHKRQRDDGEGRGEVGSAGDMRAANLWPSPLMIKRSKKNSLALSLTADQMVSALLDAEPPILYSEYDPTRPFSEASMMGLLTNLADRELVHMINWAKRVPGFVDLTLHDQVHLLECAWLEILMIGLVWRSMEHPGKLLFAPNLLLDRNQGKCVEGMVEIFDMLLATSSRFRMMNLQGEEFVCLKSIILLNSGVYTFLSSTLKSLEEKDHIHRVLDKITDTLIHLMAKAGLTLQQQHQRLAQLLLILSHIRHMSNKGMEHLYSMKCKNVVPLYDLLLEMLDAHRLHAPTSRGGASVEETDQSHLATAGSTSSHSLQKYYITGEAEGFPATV

[2] = target: T1, Estrogen receptor (Homo sapiens); assay: Induction of ERalpha degradation in human CAMA1 cells assessed as decrease in ER-alpha level at 0.1 uM by Western blot analysis relative to fulvestrant; assay type: cell-based; parameters: scale not given: the % may be the effect or the level left; conditions: CAMA-1
How it was run: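 Western blot for ERα in MCF-7 and CAMA-1 cells after treatment at 0.1 µM. ER level is expressed as % degradation relative to fulvestrant, from a single experiment (n = 1).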

[3] = Fraction unbound in human plasma by equilibrium dialysis method; assay type: ADME, cell-free
How it was run: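 Fraction unbound measured from DMSO stock by equilibrium dialysis in 10% human plasma.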

[4] = target: T1, Estrogen receptor (Homo sapiens); assay: Induction of ERalpha degradation in human MCF7 cells assessed as decrease in ER-alpha level at 0.1 uM by Western blot analysis relative to fulvestrant; assay type: cell-based; parameters: scale not given: the % may be the effect or the level left
[5] = Intrinsic clearance in rat hepatocytes assessed per million cells; assay type: ADME, cell-based, Hepatocyte; conditions: read-out: CLH
How it was run: (§1)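 Hepatocyte intrinsic clearance measured from DMSO stock in isolated hepatocytes diluted to 1x10⁶ cells/mL; rate expressed as µl/min/10⁶ cells.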

[6] = Intrinsic clearance in human hepatocytes assessed per million cells; assay type: ADME, cell-based, Hepatocyte; conditions: read-out: CLH; how it was run: as §1
Estrogen receptor [7] = target: T2, Estrogen receptor (Homo sapiens, UniProt P03372); assay: Displacement of fluormone ES2 green reagent from human GST-tagged ERalpha LBD (282 to 595 residues) expressed in baculovirus infected insect cells incubated for 1 hrs by TR-FRET Lanthascreen assay
T2 sequence (P03372 whole entry): T1 sequence (whole entry)

Estrogen receptor [8] = target: T2, Estrogen receptor; assay: Induction of ERalpha degradation in human MCF7 cells assessed as decrease in ER-alpha level incubated for 18 to 24 hrs by Alexa fluor 488/Hoechst staining based immunofluorescence imaging analysis; assay type: cell-based
How it was run: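 ER degradation in MCF-7 cells via cellular degradation assay; n ≥ 2, degradation also expressed as %Dmax relative to fulvestrant.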

[9] = Lipophilicity, log D of the compound in buffer and octanol at pH 7.4 by shake flask method; assay type: physicochemical
How it was run: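 logD at pH 7.4 by shake flask, buffer/octanol volume ratio 100:1.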

SMILES	Emax [1]	Activity [2]	fraction unbound [3]	Activity [4]	hepatocyte CLint [5]	hepatocyte CLint [6]	pIC50 (Estrogen receptor [7])	pIC50 (Estrogen receptor [8])	logD [9]
COc1cc(OCCN2CC(CF)C2)ccc1[C@@H]1c2ccc3[nH]ncc3c2C[C@@H](C)N1CC(C)C	98%	74%	0.52	94%	9 µL/min/1e6 cells	3 µL/min/1e6 cells	8.10		
COc1cc(NC2CN(CCCF)C2)ccc1[C@@H]1c2ccc3[nH]ncc3c2C[C@@H](C)N1CC(F)(F)CO	98%		0.23		20 µL/min/1e6 cells		8.30	9.70	
COc1cc(NC2CN(CCCF)C2)ccc1[C@@H]1c2ccc3[nH]ncc3c2C[C@@H](C)N1CC(F)F	99%	100%	0.12	99%	14 µL/min/1e6 cells		8.70	10.00	3.2
CC(C)CN1[C@H](c2c(F)cc(OCCN3CC(CF)C3)cc2F)c2ccc3[nH]ncc3c2C[C@H]1C	99%		0.004		74 µL/min/1e6 cells	9 µL/min/1e6 cells	9.10	9.70	4.6
COc1cc(OCCN2CC(CF)C2)ccc1[C@@H]1c2ccc3[nH]ncc3c2C[C@@H](C)N1CC1(F)COC1	95%	75%	0.25	79%	42 µL/min/1e6 cells		8.40	9.60	2.7
C[C@@H]1Cc2c(ccc3[nH]ncc23)[C@@H](c2ccc(NC3CN(CCCF)C3)cn2)N1CC(C)(F)F			0.24		49 µL/min/1e6 cells				
CC(C)CN1[C@H](c2ccc(OCCN3CC(CF)C3)cc2)c2ccc3[nH]ncc3c2C[C@H]1C	99%		0.11		66 µL/min/1e6 cells	8 µL/min/1e6 cells	8.70	9.80	3.4
CC(C)CN1[C@H](c2ccc(OCCN3CC(CF)C3)cn2)c2ccc3[nH]ncc3c2C[C@H]1C	99%		0.19		41 µL/min/1e6 cells	8 µL/min/1e6 cells	8.00	9.40	3.2
C[C@@H]1Cc2c(ccc3[nH]ncc23)[C@@H](c2ccc(NCCNCCCF)cn2)N1CC1(F)CC1	93%				22 µL/min/1e6 cells		8.00	9.00	2
C[C@@H]1Cc2c(ccc3[nH]ncc23)[C@@H](c2ccc(NC3CN(CCCF)C3)cn2)N1CC(F)F	99%		0.4		22 µL/min/1e6 cells		8.40	9.50	2.4
COc1cc(NC2CN(CCCF)C2)ccc1[C@@H]1c2ccc3[nH]ncc3c2C[C@@H](C)N1CC(F)(F)F	98%	110%	0.06	95%	12 µL/min/1e6 cells		8.30	10.20	
C[C@@H]1Cc2c(ccc3[nH]ncc23)[C@@H](c2ccc(NC3CN(CCCF)C3)cn2)N1CC(C)(C)F	96%		0.1		26 µL/min/1e6 cells				
C[C@@H]1Cc2c(ccc3[nH]ncc23)[C@@H](c2ccc(NC3CN(CCCF)C3)cn2)N1CC(F)(F)CO	99%	105%	0.64	104%	16 µL/min/1e6 cells		8.20	9.30	
C[C@@H]1Cc2c(ccc3[nH]ncc23)[C@@H](c2ccc(OCCN3CC(CF)C3)cn2)N1CC(F)F	98%	88%	0.49	97%	36 µL/min/1e6 cells	5 µL/min/1e6 cells	8.60	9.30	
C[C@@H]1Cc2c(ccc3[nH]ncc23)[C@@H](c2ccc(NC3(C)CN(CCCF)C3)cn2)N1CC(F)(F)F	82%				35 µL/min/1e6 cells		8.10	8.50	3.2
COc1cc(NC2CN(CCCF)C2)ccc1[C@@H]1c2ccc3[nH]ncc3c2C[C@@H](C)N1CC(C)(C)F	96%	89%	0.14	86%	8 µL/min/1e6 cells		8.20	9.70	
CC1(C)Cc2c(ccc3[nH]ncc23)[C@@H](c2ccc(NC3CN(CCCF)C3)cn2)N1CC(F)F	98%		0.22		270 µL/min/1e6 cells		8.50	9.10	
C[C@@H]1Cc2c(ccc3[nH]ncc23)[C@@H](c2c(F)cc(OCCN3CC(CF)C3)cc2F)N1CC(C)(C)F		66%	0.008	84%	88 µL/min/1e6 cells	8 µL/min/1e6 cells	9.00	9.90	4.4
CC1(C)Cc2c(ccc3[nH]ncc23)[C@@H](c2ccc(NC3CN(CCCF)C3)cn2)N1CC(F)(F)F	95%		0.14		296 µL/min/1e6 cells				
C[C@@H]1Cc2c(ccc3[nH]ncc23)[C@@H](c2ccc(N(C)[C@H]3CCN(CCCF)C3)cn2)N1CC(F)(F)F	87%		0.057		34 µL/min/1e6 cells		7.40	9.10	3.5
C[C@@H]1Cc2c(ccc3[nH]ncc23)[C@@H](c2ccc(OCCN3CC(CF)C3)cn2)N1CC1(F)CC1	98%	87%	0.34	75%	38 µL/min/1e6 cells	8 µL/min/1e6 cells	8.90	9.40	
C[C@@H]1Cc2c(ccc3[nH]ncc23)[C@@H](c2ccc(NC3CN(CCCF)C3)cn2)N1CC1(F)CC1	96%	102%	0.26	90%	24 µL/min/1e6 cells		8.20	9.20	
C[C@@H]1Cc2c(ccc3[nH]ncc23)[C@@H](c2ccc(O[C@H]3CCN(CCCF)C3)cn2)N1CC(F)(F)F	98%		0.15		44 µL/min/1e6 cells		8.70	9.40	3.2
COc1cc(NC2CN(CCCF)C2)ccc1[C@@H]1c2ccc3[nH]ncc3c2C[C@@H](C)N1CC(C)(F)F	98%	101%	0.043	80%	15 µL/min/1e6 cells		8.60	10.40	
COc1cc(OCCN2CC(CF)C2)ccc1[C@@H]1c2ccc3[nH]ncc3c2C[C@@H](C)N1CC1(F)CC1	96%	88%	0.21	79%	20 µL/min/1e6 cells	7 µL/min/1e6 cells		9.90	
C[C@@H]1Cc2c(ccc3[nH]ncc23)[C@@H](c2ccc(N(C)C3CN(CCCF)C3)cn2)N1CC(F)(F)F	98%	82%	0.15	85%	20 µL/min/1e6 cells		8.70	9.70	
COc1cc(OC2CN(CCCF)C2)ccc1[C@@H]1c2ccc3[nH]ncc3c2C[C@@H](C)N1CC1(F)CC1	97%	90%	0.11	90%	16 µL/min/1e6 cells		8.10		
COc1cc(OCCNCCCF)ccc1[C@@H]1c2ccc3[nH]ncc3c2C[C@@H](C)N1CC1(F)CC1	82%		0.18		9 µL/min/1e6 cells				2.4
C[C@@H]1Cc2c(ccc3[nH]ncc23)[C@@H](c2ccc(NCCNCCCF)cn2)N1CC(F)(F)F	94%		0.16		22 µL/min/1e6 cells		8.30	9.20	2.7
COc1cc(OCCN2CC(CF)C2)ccc1[C@@H]1c2ccc3[nH]ncc3c2C[C@@H](C)N1CC(C)(C)F	95%	74%	0.065	69%	28 µL/min/1e6 cells	12 µL/min/1e6 cells	8.50		3.6
